In PMC10786304 (Proceedings of the National Academy of Sciences of the …, 2024):
Values after ≈ are worked out from the molar mass of the structure shown.

Experiments:
[1] = tested on: M. abscessus ATCC 19977 ∆3508c ∆2780c; assay: MIC, double deletion mutant ∆whiB7 ∆tetV; format: cell-based, Mycobacterium abscessus; settings: ∆tetV MIC divided by ∆whiB7 ∆tetV MIC
[2] = tested on: M. abscessus ATCC 19977 ∆2780c (∆tetV); assay: MIC, isogenic deletion mutant ∆tetV; format: cell-based, Mycobacterium abscessus; settings: for WT/∆2780c ratio: WT MIC divided by ∆tetV MIC
[3] = tested on: 2593-resistant spontaneous Mab mutants (Mab ATCC 19977); assay: Selection and MIC testing of 2593-resistant spontaneous Mab mutants; format: cell-based, Mycobacterium abscessus; settings: cross-resistance test
[4] = tested on: purified M. smegmatis ATCC 19420 ribosomes; assay: Mycobacterial cell-free translation inhibition assay; format: biochemical, Mycobacterium smegmatis; settings: read-out: IC50 M. smg ribo
[5] = tested on: M. abscessus ATCC 19977 ∆2780c (∆tetV); settings: ref [7], [17]; cited from earlier work
[6] = tested on: M. abscessus ATCC 19977 ∆3508c (∆whiB7); assay: MIC, isogenic deletion mutant ∆whiB7; format: cell-based, Mycobacterium abscessus; settings: versus wild type
M. abscessus ATCC 19977 = assay: microbe, parasite or virus in culture; format: cell-based, Mycobacterium abscessus; settings: Mycobacteroides abscessus, ATCC19977, 120 h, read-out: MIC M. abs
Mab ATCC 19977 = assay: Whole-cell accumulation assay; format: cell-based, Mycobacterium abscessus; settings: 100 µM compound, 30 min; mean ± SD
Method in brief: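 Mab grown in MHB2 + 0.05% tyloxapol (37 °C, shaking) to OD600 0.5–0.6 was washed in PBS with 0.05% Tween-80 and 5% glucose. The concentrated suspension was incubated with 100 µM compound (1% DMSO) for 30 min at 37 °C, then washed three times; an aliquot was taken for CFU. Pellets were lysed and filtered supernatant quantified by LC-MS/MS. A = C×V/CFU, normalized to 10^10 CFU. Biological triplicate, mean and SD; ANOVA with Dunnett versus SPC.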

SMILES | ∆2780c/∆3508c ∆2780c ratio [1] | WT/∆2780c ratio [2] | susceptibility of 2593-resistant mutants [3] | IC50 [4] [nM] | increase in SPC susceptibility of Mab Δ2780c deletion mutants [5] [fold] | increase in susceptibility in the ΔtetV strain ([2]; versus wild type) [fold] | increase in susceptibility against the ΔwhiB7 strain [6] | MIC (M. abscessus ATCC 19977) [µg/mL] | whole-cell accumulation (Mab ATCC 19977) [nM/10^10 CFU]
NCC[C@H](O)C(=O)N[C@@H]1C[C@H](N)[C@@H](O[C@H]2O[C@H](CN)[C@@H](O)[C@H](O)[C@H]2O)[C@H](O)[C@H]1O[C@H]1O[C@H](CO)[C@@H](O)[C@H](N)[C@H]1O [AMK, amikacin] | 8 | 1 | remained susceptible | – | – | – | – | – | –
CN[C@@H]1[C@H](O)[C@H](NC)[C@H]2O[C@@]3(O)C(=O)C[C@@H](C)O[C@H]3O[C@@H]2[C@H]1O [SPC, spectinomycin] | 1 | 64 | – | 800 ± 210 | > 100 | 64 | eightfold | 256 (≈ 770 µM) | 38.2 ± 9.0
